Data taken from ChEMBL document CHEMBL1155633, “New lignan glycosides with potent antiinflammatory effect, isolated from Justicia ciliata” (J Nat Prod, 2000).
Active and inactive are the calls of the source. The rule behind the calls is not given here.

Tests used:
[1] = test system: N9; experiment: Antiinflammatory activity against mouse N9 cells assessed as inhibition of LPS/IFN-gamma-induced nitrite accumulation treated 1 hr before LPS challenge assessed after 24 hrs
[2] = Antiinflammatory activity against mouse […] cells assessed as inhibition of LPS-induced nitrite accumulation at 0.1 mM treated 1 hr before LPS challenge assessed after 24 hrs; type: functional
Summary of the method: (§1)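 RAW 264.7 cells in DMEM with 5% FCS seeded at 2×10^5 cells/well and allowed to adhere overnight. Pretreated 1 h at 37 °C with compound or 0.5% DMSO (final), then stimulated with 1 μg mL⁻¹ E. coli 0111:B4 LPS for 24 h. Medium nitrite measured by Griess reaction (absorbance 550 nm) using an NaNO₂ standard curve. Mean ± s.e.m., n=3.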

[3] = Antiinflammatory activity against mouse […] cells assessed as inhibition of LPS-induced nitrite accumulation treated 1 hr before LPS challenge assessed after 24 hrs; type: functional, cell-based
Summary of the method: (§2)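 RAW 264.7 macrophages were plated at 2×10^5 cells/well in DMEM with 5% FCS and adhered overnight. They were pretreated 1 h at 37 °C with compound or 0.5% DMSO vehicle, then stimulated with E. coli 0111:B4 LPS 1 μg/mL for 24 h. Medium nitrite was read by Griess reaction (10 min at RT, A550) against an NaNO₂ standard. Mean ± s.e.m., n=3; IC50 from concentration–response.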

[4] = Antiinflammatory activity against mouse […] cells assessed as inhibition of LPS-induced nitrite accumulation at 0.3 mM treated 1 hr before LPS challenge assessed after 24 hrs; type: functional
Summary of the method: as §1

[5] = Antiinflammatory activity against mouse […] cells assessed as inhibition of LPS-induced nitrite accumulation at 1 mM treated 1 hr before LPS challenge assessed after 24 hrs; type: functional
Summary of the method: as §1

[6] = Antiinflammatory activity against mouse […] cells assessed as inhibition of LPS-induced nitrite accumulation at 30 uM treated 1 hr before LPS challenge assessed after 24 hrs; type: functional
Summary of the method: as §2

[7] = Antiinflammatory activity against mouse […] cells assessed as inhibition of LPS-induced nitrite accumulation at 10 uM treated 1 hr before LPS challenge assessed after 24 hrs; type: functional
Summary of the method: as §2

[8] = test system: N9; experiment: Antiinflammatory activity against mouse N9 cells assessed as inhibition of LPS/IFN-gamma-induced TNFalpha generation treated 1 hr before LPS challenge assessed after 24 hrs; type: functional, cell-based
Summary of the method: (§3)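 TNF-α release assay. Cells were pretreated with compound at 37 °C for 1 h and then stimulated for 24 h. N9 microglia were in Iscove's medium with 2% heat-inactivated FCS at 8×10^4 cells/well and were stimulated with LPS 10 μg/mL. RAW 264.7 cells were in DMEM with 5% FCS at 2×10^5 cells/well and were stimulated with LPS 1 μg/mL. Medium was stored at -70 °C until assay.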

[9] = test system: N9; experiment: Antiinflammatory activity against mouse N9 cells assessed as inhibition of LPS/IFN-gamma-induced nitrite accumulation at 10 uM treated 1 hr before LPS challenge assessed after 24 hrs
[10] = organism: Mus musculus; experiment: Antiinflammatory activity against mouse […] cells assessed as inhibition of LPS-induced TNFalpha generation treated 1 hr before LPS challenge assessed after 24 hrs; type: functional, cell-based
Summary of the method: as §3

[11] = Antiinflammatory activity against mouse […] cells assessed as inhibition of LPS-induced nitrite accumulation at 3 uM treated 1 hr before LPS challenge assessed after 24 hrs; type: functional
Summary of the method: as §2

[12] = test system: N9; experiment: Antiinflammatory activity against mouse N9 cells assessed as inhibition of LPS/IFN-gamma-induced nitrite accumulation at 30 uM treated 1 hr before LPS challenge assessed after 24 hrs

`COC(=O)[C@@H](N)CCCNC(=N)N[N+](=O)[O-]` [L-NAME] showed an IC50 [1] of 630 µM, an inhibition at 100 µM [2] of 16.8% and an IC50 [3] of 510 µM. The inhibition at 300 µM [4] was 15.6% and the inhibition at 1000 µM [5] was 6.6%.
With `COc1cc2c(O[C@@H]3OC[C@](O)(CO[C@@H]4OC[C@@H](O)[C@H](O)[C@H]4O)[C@H]3O[C@@H]3OC[C@H](O)[C@H](O)[C@H]3O)c3c(c(-c4ccc5c(c4)OCO5)c2cc1OC)C(=O)OC3` [CILIATOSIDE A] the inhibition at 30 µM [6] was 11.9%, the inhibition at 10 µM [7] was 18.7% and the Activity [8] was “inactive”. For the same compound, the inhibition at 10 µM [9] was 46.7%, the Activity [10] was “inactive” and the inhibition at 3 µM [11] was 22%. The IC50 [3] was 27.1 µM and the inhibition at 30 µM [12] was 37.9%.
For `COc1cc2c(O[C@@H]3OC[C@](O)(CO[C@@H]4OC[C@@H](O)[C@H](O)[C@H]4O)[C@H]3O[C@@H]3OC[C@H](O)[C@H](O[C@@H]4OC[C@](O)(CO)[C@H]4O)[C@H]3O)c3c(c(-c4ccc5c(c4)OCO5)c2cc1OC)C(=O)OC3` [CILIATOSIDE B], the inhibition at 30 µM [6] was 12.4%, the inhibition at 10 µM [7] was 20.5% and the Activity [8] was “inactive”. For the same compound, the inhibition at 10 µM [9] was 42.8%, the Activity [10] was “inactive” and the inhibition at 3 µM [11] was 20.7%. It also gave an IC50 [3] of 29.4 µM and an inhibition at 30 µM [12] of 36.5%.
